The results in this text go back to ChEMBL document CHEMBL2010757, “Cholinestrase inhibitory effects of geranylated flavonoids from Paulownia tomentosa fruits” (Bioorg Med Chem, 2012).

Assay [1] concerns the target T1, Butyrylcholinesterase (Equus caballus, UniProt Q9N1N9). Description: Mixed type inhibition of equine BChE using butyrylthiocholine iodide as substrate by Lineweaver-Burk double-reciprocal-plot and dixon plot analysis. The gist of the method: (§1)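 Equine serum BChE (0.05 U/mL) mixed with sample in 100 mM sodium phosphate pH 8.0, held 10 min at room temperature; started with DTNB (3.3 mM) and butyrylthiocholine iodide (1 mM). 5-Thio-2-nitrobenzoate read at 412 nm, triplicate. IC50 as concentration giving 50% inhibition; kinetics by Lineweaver–Burk plots at rising substrate and inhibitor levels, Ki from Dixon plot.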

Assay [2] addresses T2, Acetylcholinesterase (Homo sapiens, UniProt P22303). Description: Binding affinity to human erythrocyte AChE assessed as fluorescence quenching by microplate reader. An outline of the steps: (§2)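 hAChE at 5 U/mL in 100 mM sodium phosphate pH 8.0 titrated with successive inhibitor additions. Excitation 276 nm, emission 300–400 nm, slits 2.0 nm, at 18 and 37 °C; triplicate means. Affinity constant KA and n from log[(F0−F)/F] = logKA + n log[Q] for static quenching.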

In assay [3] the target is T2, Acetylcholinesterase. Description: Binding affinity to human erythrocyte AChE. An outline of the steps:
as §2

Assay [4] deals with T2, Acetylcholinesterase. Description: Reversible inhibition of human erythrocyte AChE using assessed as acetylthiocholine iodide hydrolysis by spectrophotometry. The conditions noted are these: TDE = time-dependent effect. An outline of the steps: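 hAChE (0.25 U/mL) with 1 mM acetylthiocholine in 100 mM sodium phosphate pH 8.0 at 37 °C, read continuously by spectrophotometer for 300 s. Reversibility from initial velocity versus enzyme amount at several inhibitor levels. Enzyme preincubated with inhibitor 0–60 min in 10 min steps; residual velocity (v/v0) followed; progress curves at one inhibitor level fitted by nonlinear regression.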

The target in assay [5] is T2, Acetylcholinesterase. Description: Inhibition of human erythrocyte AChE assessed as acetylthiocholine iodide hydrolysis after 10 mins preincubation by spectrophotometry. An outline of the steps:
(§3)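 Human erythrocyte AChE (0.25 U/mL) with sample in 100 mM sodium phosphate pH 8.0, 10 min room temperature preincubation; started with DTNB (3.3 mM) and acetylthiocholine iodide (1 mM). Thiolate formation read at 412 nm, triplicate. IC50 as concentration for 50% inhibition; mode by Lineweaver–Burk plots over rising substrate and inhibitor, Ki by Dixon plot.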

The target of assay [6] is T2, Acetylcholinesterase. Kind of assay: Mixed type inhibition of human erythrocyte AChE using acetylthiocholine iodide as substrate by Lineweaver-Burk double-reciprocal-plot and dixon plot analysis. An outline of the steps:
as §3

The target in assay [7] is T1, Butyrylcholinesterase. Description: Inhibition of equine BChE assessed as butyrylthiocholine iodide hydrolysis after 10 mins preincubation by spectrophotometry. The gist of the method:
as §1

The target in assay [8] is T2, Acetylcholinesterase. Kind of assay: Ratio of eriodictyol IC50 to compound IC50 for human erythrocyte AChE.

Structures are written as SMILES.

T1 sequence (Q9N1N9 whole entry): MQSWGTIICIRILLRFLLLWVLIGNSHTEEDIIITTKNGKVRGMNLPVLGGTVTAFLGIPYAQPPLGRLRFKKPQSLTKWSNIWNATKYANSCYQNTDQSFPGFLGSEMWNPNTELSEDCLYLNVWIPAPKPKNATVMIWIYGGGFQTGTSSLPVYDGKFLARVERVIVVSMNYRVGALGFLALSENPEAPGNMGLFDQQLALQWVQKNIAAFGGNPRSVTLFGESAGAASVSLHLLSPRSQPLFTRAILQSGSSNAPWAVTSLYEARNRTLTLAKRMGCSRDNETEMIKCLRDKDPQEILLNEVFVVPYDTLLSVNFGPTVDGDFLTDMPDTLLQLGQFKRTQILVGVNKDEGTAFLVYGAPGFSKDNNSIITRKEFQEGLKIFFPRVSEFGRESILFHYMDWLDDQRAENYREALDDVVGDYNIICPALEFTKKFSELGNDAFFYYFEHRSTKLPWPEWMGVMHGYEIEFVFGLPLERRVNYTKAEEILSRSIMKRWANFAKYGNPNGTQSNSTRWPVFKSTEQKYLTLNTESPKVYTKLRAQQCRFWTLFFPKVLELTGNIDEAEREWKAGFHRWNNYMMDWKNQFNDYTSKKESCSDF
T2 sequence (P22303 whole entry): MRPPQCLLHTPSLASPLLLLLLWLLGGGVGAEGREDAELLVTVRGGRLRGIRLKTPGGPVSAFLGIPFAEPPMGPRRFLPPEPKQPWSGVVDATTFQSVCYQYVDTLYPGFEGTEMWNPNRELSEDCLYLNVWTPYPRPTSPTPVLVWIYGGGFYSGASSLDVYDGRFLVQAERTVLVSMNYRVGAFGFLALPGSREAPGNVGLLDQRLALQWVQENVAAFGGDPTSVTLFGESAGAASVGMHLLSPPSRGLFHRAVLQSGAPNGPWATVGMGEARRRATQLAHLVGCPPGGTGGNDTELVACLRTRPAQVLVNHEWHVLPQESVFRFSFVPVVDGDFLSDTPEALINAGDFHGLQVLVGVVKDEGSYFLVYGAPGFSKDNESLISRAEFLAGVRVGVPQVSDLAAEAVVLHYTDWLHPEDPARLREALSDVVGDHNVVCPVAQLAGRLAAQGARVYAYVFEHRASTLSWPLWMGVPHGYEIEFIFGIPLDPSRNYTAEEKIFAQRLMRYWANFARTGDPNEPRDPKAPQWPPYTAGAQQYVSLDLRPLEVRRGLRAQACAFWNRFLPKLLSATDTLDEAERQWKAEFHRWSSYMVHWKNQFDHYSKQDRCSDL

In general, Ki refers to a measure of affinity in units of concentration, obtained from inhibition or displacement. A lower Ki goes with a stronger hold on the target. For orientation: IC50 means the concentration that inhibits the measured activity by half. For the compound `COc1c(O)cc(C2Oc3cc(O)c(C/C=C(\C)CCC=C(C)C)c(O)c3C(=O)[C@@H]2O)cc1O` (some centres not stated), the Ki was found to be 4.5 µM at Butyrylcholinesterase [1] and 16.9 µM at Acetylcholinesterase [6]. In addition, the KSV on Acetylcholinesterase [2] stood at 0.0369 ×10⁵ L/M. The same compound displayed a Ka at Acetylcholinesterase [3] of 4.54 ×10³ L/M. In addition, the inhibition result on Acetylcholinesterase [4] was “tde”; on Acetylcholinesterase [5] it was “Dose-dependent effect”. Besides, the IC50 came to 15.6 µM on Acetylcholinesterase [5] and 3.8 µM on Butyrylcholinesterase [7].

With `COc1cc([C@@H]2CC(=O)c3c(cc(O)c(C/C=C(\C)CCC=C(C)C)c3O)O2)ccc1O`, the values for the Ki on Butyrylcholinesterase [1] and on Acetylcholinesterase [6] were 23.6 µM and 150 µM, respectively. Besides, the values for the inhibition result at Acetylcholinesterase [4] and on Acetylcholinesterase [5] were “tde” and “Dose-dependent effect”, respectively. The IC50 at Acetylcholinesterase [5] worked out at 109 µM; on Butyrylcholinesterase [7], 24.5 µM.

`O=C1C[C@@H](c2ccc(O)c(O)c2)Oc2cc(O)cc(O)c21` [ERIODICTYOL]: the IC50 worked out at 1660 µM at Acetylcholinesterase [5] and 1120 µM on Butyrylcholinesterase [7].

Turning to `COc1ccc([C@@H]2CC(=O)c3c(cc(O)c(C/C=C(\C)CCC=C(C)C)c3O)O2)cc1O`, the figures for the Ki on Butyrylcholinesterase [1] and at Acetylcholinesterase [6] were 23.5 µM and 94.5 µM, respectively. The KSV on Acetylcholinesterase [2] is 0.0103 ×10⁵ L/M. The same compound gave a Ka at Acetylcholinesterase [3] of 0.924 ×10³ L/M. Also, the results for the inhibition entry on Acetylcholinesterase [4] and at Acetylcholinesterase [5] were “tde” and “Dose-dependent effect”, respectively. Also, the IC50 amounted to 92.4 µM at Acetylcholinesterase [5] and 25.6 µM on Butyrylcholinesterase [7].

As to `COc1c(O)cc(C2CC(=O)c3c(cc(O)c(C/C=C(\C)CCC=C(C)C)c3O)O2)cc1O` (configuration not stated), the Ki on Butyrylcholinesterase [1] came out at 7.6 µM; at Acetylcholinesterase [6], 30.1 µM. The inhibition result at Acetylcholinesterase [4] was “tde”; on Acetylcholinesterase [5] it was “Dose-dependent effect”. Also, the IC50 on Acetylcholinesterase [5] was 22.9 µM; on Butyrylcholinesterase [7], 6.4 µM.

With `CNC(=O)Oc1ccc2c(c1)[C@]1(C)CCN(C)[C@@H]1N2C` [PHYSOSTIGMINE], at Butyrylcholinesterase [7], the IC50 was determined as 3.7 µM.

For `CC(C)=CCC/C(C)=C/Cc1c(O)cc2c(c1O)C(=O)C[C@@H](c1ccc(O)cc1)O2` [BONANNIONE A], the Ki at Butyrylcholinesterase [1] is 22.2 µM; on Acetylcholinesterase [6], 120 µM. The inhibition result on Acetylcholinesterase [4] is “tde”; at Acetylcholinesterase [5], “Dose-dependent effect”. Also, the figures for the IC50 at Acetylcholinesterase [5] and on Butyrylcholinesterase [7] were 91.5 µM and 20.6 µM, respectively.

With `CC(C)=CCC/C(C)=C/Cc1c(O)cc2c(c1O)C(=O)C[C@@H](c1ccc(O)c(O)c1)O2` [NYMPHAEOL A], the results for the Ki on Butyrylcholinesterase [1] and on Acetylcholinesterase [6] were 1.2 µM and 8.4 µM, respectively. Besides, on Acetylcholinesterase [2], the KSV was determined as 0.0577 ×10⁵ L/M. The same compound showed a Ka at Acetylcholinesterase [3] of 5.49 ×10³ L/M. Moreover, at Acetylcholinesterase [8], the Ratio IC50 was 200. For the same compound, the figures for the inhibition result on Acetylcholinesterase [4] and on Acetylcholinesterase [5] were “tde” and “Dose-dependent effect”, respectively. The half-inhibitory concentration (IC50) on Acetylcholinesterase [5] amounted to 7.2 µM; on Butyrylcholinesterase [7] it was 1.4 µM.

As to `COc1cc([C@H]2Oc3cc(O)c(C/C=C(\C)CCC=C(C)C)c(O)c3C(=O)[C@@H]2O)ccc1O`, the figures for the inhibition constant (Ki) on Butyrylcholinesterase [1] and at Acetylcholinesterase [6] were 18.2 µM and 68.2 µM, respectively. For the same compound, the inhibition result at Acetylcholinesterase [4] was “tde”; on Acetylcholinesterase [5], “Dose-dependent effect”. Besides, the figures for the IC50 at Acetylcholinesterase [5] and at Butyrylcholinesterase [7] were 48.5 µM and 11.2 µM, respectively.

Regarding `COc1ccc([C@H]2Oc3cc(O)c(C/C=C(\C)CCC=C(C)C)c(O)c3C(=O)[C@@H]2O)cc1O`, the Ki on Butyrylcholinesterase [1] came out at 18.7 µM; at Acetylcholinesterase [6] it was 34.3 µM. Moreover, the KSV at Acetylcholinesterase [2] turned out to be 0.0285 ×10⁵ L/M. The compound also returned a Ka at Acetylcholinesterase [3] of 2.7 ×10³ L/M. Also, the inhibition entry is “tde” on Acetylcholinesterase [4] and “Dose-dependent effect” at Acetylcholinesterase [5]. Also, the results for the IC50 at Acetylcholinesterase [5] and on Butyrylcholinesterase [7] were 31.9 µM and 12.7 µM, respectively.

`COc1ccc([C@@H]2CC(=O)c3c(O)cc(O)cc3O2)cc1O` [HESPERETIN]: the IC50 on Acetylcholinesterase [5] was 2480 µM; at Butyrylcholinesterase [7], 1770 µM.

`O=C1C[C@@H](c2ccc(O)cc2)Oc2cc(O)cc(O)c21` [NARINGENIN]: the IC50 at Acetylcholinesterase [5] is 2040 µM; at Butyrylcholinesterase [7] it was 1490 µM.

Turning to `COc1cc(C2CC(=O)c3c(cc(O)c(C/C=C(\C)CCC=C(C)C)c3O)O2)cc(OC)c1O` (configuration not stated), on Butyrylcholinesterase [1], the Ki stood at 75.2 µM. Besides, the IC50 at Acetylcholinesterase [5] is 316 µM; on Butyrylcholinesterase [7] it was 80 µM.
